# Screens (PubChem BioAssay)
# NPY1 pot ag – potentiators or agonists of human neuropeptide Y receptor Y1; P25929; NPY-Y1 expressing cells, potentiator/agonist activation; activation, % at 3.6 µM; actives 0.37% (n = 220,000); AID 1304; in the data active = activation above about 33%, passing the limit was not always enough;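 also: cells stimulated with NPY at EC10 then isoproterenol at EC100; 0% = low agonist plus stimulus and 100% = saturating agonist plus stimulus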
# NPY-Y2 antag – blocks the human neuropeptide Y Y2 receptor; inhibition, % at 2.7 µM; actives 0.99% (n = 140,000); AID 793; NPY-Y2 expressing cells, antagonist mode; in the data active = inhibition above about 17%;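 also: 0% = vehicle with agonist challenge and 100% = reference antagonist with challenge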
# NPY2 pot ag – potentiates or activates human NPY-Y2 receptor; cells expressing NPY-Y2, potentiator/agonist read-out; activation, % at 3.6 µM; actives 0.45% (n = 220,000); in the data active = activation above about 27%;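 also: cells stimulated with NPY near EC25 plus isoproterenol at EC100; 0% = vehicle plus submaximal agonist and 100% = vehicle plus saturating agonist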
# S1P4 antagonist – human S1P4 receptor antagonism. O95977. S1P4-expressing cells, antagonist mode, reporter read-out. inhibition, % at 4.98 µM. actives 0.26% (n = 220,000); in the data active = inhibition above about 29%;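 also: 0% = wells stimulated with agonist and 100% = vehicle wells without agonist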
# Target sequence (O95977 whole entry, looked up): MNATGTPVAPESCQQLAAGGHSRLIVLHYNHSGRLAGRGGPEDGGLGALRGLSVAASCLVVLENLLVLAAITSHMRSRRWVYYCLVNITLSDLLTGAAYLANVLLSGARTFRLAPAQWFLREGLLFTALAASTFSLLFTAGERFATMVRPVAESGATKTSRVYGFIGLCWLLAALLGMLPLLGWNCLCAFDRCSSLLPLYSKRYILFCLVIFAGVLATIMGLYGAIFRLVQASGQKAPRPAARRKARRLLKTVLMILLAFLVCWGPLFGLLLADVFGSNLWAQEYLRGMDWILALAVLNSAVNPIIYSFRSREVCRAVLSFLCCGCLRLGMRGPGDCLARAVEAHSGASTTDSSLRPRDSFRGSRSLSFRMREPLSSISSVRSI
# S1P4 agonist – activates the human S1P4 receptor. O95977. S1P4-expressing cell line, agonist reporter assay. activation, % at 4.98 µM. actives 0.35% (n = 220,000). AID 1509; in the data active = activation above about 11%;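 also: 0% = DMSO vehicle and 100% = reference agonist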
# NPY-Y1 antag – blocks the human neuropeptide Y Y1 receptor. inhibition, % at 3.6 µM. actives 1% (n = 200,000). P25929. HEK293-CNG Y1 cells, membrane potential fluorescence; NPY at EC95, then isoproterenol;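 active = inhibition above the campaign mean inhibition of all tested compounds plus 3 SD, cut at about 20% in these data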;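 also: 0% = DMSO wells given NPY plus isoproterenol and 100% = isoproterenol alone without NPY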
#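 material = HEK293 cells with Y1 receptor plus CNG channel | also added = NPY 25 nM then isoproterenol 1 µM plus Ro 20-1724 25 µM | schedule = dye 3 h, compound 60 min room temperature, stimulation 45 min | measured by = membrane potential fluorescence | benchmarks = high control isoproterenol alone, low control NPY with isoproterenol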
# NPY-Y2 pot conf – confirmation of human NPY-Y2 receptor potentiators or agonists. shares compounds with NPY2 pot ag. cell-based NPY-Y2 potentiator/agonist assay. activation, % at 3.6 µM. actives 20% (n = 450); in the data active = activation above about 33%
# NPY-Y1 potentiator – potentiates or activates NPY-Y1, counter-screen for NPY-Y2 hits | shares compounds with NPY2 pot ag | Y1 HEK293-CNG cells, membrane potential fluorescence | activation, % at 3.6 µM | actives 20% (n = 450); in the data active = activation above about 45%;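 also: cells stimulated with submaximal NPY then isoproterenol with phosphodiesterase inhibitor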
# NPY-Y1 agonist 2 – counter-screen for NPY-Y2 potentiators: agonists of human NPY-Y1. shares compounds with NPY2 pot ag. HEK293 Y1-CNGC, membrane potential fluorescence, agonism. activation, % at 3.6 µM. actives 37% (n = 450);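 active = activation above the mean of DMSO-only control wells plus 3 SD, cut at about 18% in these data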;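 also: cells stimulated with 1 µM isoproterenol plus the PDE inhibitor Ro 20-1724; 0% = isoproterenol with DMSO and no NPY and 100% = 40 nM NPY; Y1 agonists lower the membrane potential dye signal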
# CNGC inh – blocks CNG channel activity, counter-screen for NPY-Y2 potentiators; shares compounds with NPY2 pot ag; HEK293-CNG parental, isoproterenol cAMP, membrane potential fluorescence; inhibition, % at 3.6 µM; actives 32% (n = 450); AID 1703;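 active = inhibition above the control-well mean plus 3 SD of those wells, cut at about 22% in these data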;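 also: 0% = DMSO with isoproterenol and 100% = DMSO without isoproterenol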
# Y2 agonist ctr – counter-screen for NPY-Y2 potentiators: agonists of human NPY-Y2. shares compounds with NPY2 pot ag. HEK293 Y2/CNGC cells, membrane potential fluorescence, agonist mode. activation, % at 3.6 µM. actives 56% (n = 450);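 active = activation above the mean of solvent-only control wells plus 3 SD, cut at about 10% in these data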;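 also: cells stimulated by isoproterenol with no NPY added so direct agonism is tested; 0% = DMSO with isoproterenol alone and 100% = NPY at EC100 plus isoproterenol; agonism lowers probe fluorescence through less cAMP and CNG channel opening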
# * marks the source's active call; other numbers are inactive results; . = no result shown. This is a sample that favours compounds with a hit; in the whole collection about 2.4% have one here.
SMILES,NPY1 pot ag,NPY-Y2 antag,NPY2 pot ag,S1P4 antagonist,S1P4 agonist,NPY-Y1 antag,NPY-Y2 pot conf,NPY-Y1 potentiator,NPY-Y1 agonist 2,CNGC inh,Y2 agonist ctr
COC(=O)CN1C(=S)N(c2ccc(Cl)cc2)C(=O)C1CC(=O)Nc1ccc(Cl)cc1 (centres undefined),48,2,55*,0,0,-11,49*,72*,67*,60*,67*
CCCN1CCN(S(=O)(=O)c2ccc3c(c2)OCCO3)CC1,-2,.,3,-4,2,3,.,.,.,.,.
CCCOc1ccc(CCC(=O)N/N=C/c2ccco2)cc1,8,.,100*,6,-1,.,2,3,-5,1,6
CCCCCOc1ccccc1C(=O)NCCCC(=O)O,-12,8,-7,-15,0,3,.,.,.,.,.
COc1ccccc1NS(=O)(=O)c1cccc(NC(=O)Nc2ccc(Cl)cc2)c1,19,.,31*,-3,1,-9,30,38,30*,32*,31*
O=C(NC(N1CCCC1)C(Cl)(Cl)Cl)c1ccccc1 (centres undefined),-1,4,-4,-10,1,0,.,.,.,.,.
Cc1ccc(N(C)S(=O)(=O)c2cccc(C(=O)Nc3nnc(C4CC4)s3)c2)cc1,22,.,13,-1,0,-3,.,.,.,.,.
CCC(CC)COC(=O)C(C#N)c1nc2ccccc2nc1N1CCN(CC)CC1 (centres undefined),26,8,31*,-9,0,-2,52*,57*,33*,46*,64*
O=C(NC1CCCCC1)C(c1ccco1)N(C(=O)c1csnn1)C1CCCC1 (centres undefined),-1,2,-10,-4,-1,9,.,.,.,.,.
CCOC(=O)c1c(C)[nH]c(C(=O)COC(=O)c2ccc(O)cc2)c1C,8,.,45*,-2,1,.,-9,-16,-13,-11,-3
Cc1nc2ccc(S(=O)(=O)NC(C(=O)Nc3nc4ccc(Cl)cc4s3)C(C)C)cc2s1 (centres undefined),24,-2,30*,-37,3,-4,10,16,7,18,7
CCCC(c1nnnn1Cc1ccc(F)cc1)N1CCN(C)CC1 (centres undefined),1,.,-21,-15,-2,9,.,.,.,.,.
COc1ccc(Cl)cc1NS(=O)(=O)c1cc(Cl)ccc1OC,43,-2,33*,6,0,-6,24,38,29*,26*,32*
C(=N\NCc1ccccc1)/c1ccc2nccnc2c1,8,.,10,5,1,.,.,.,.,.,.
CCc1nc(NCC(C)C)c(C#N)c2c1COC(C)(C)C2,-8,-1,38*,14,2,-2,-6,-8,-26,-14,-13
CC(=O)c1c(C)[nH]c(C(=O)OCCCCN2C(=O)c3ccccc3C2=O)c1C,-31,3,39*,-26,0,4,1,-11,12,-7,22*
O=C(O)c1ccc(OCc2cn3ccccc3n2)cc1,9,.,101*,-2,1,.,2,7,-1,3,13*
CN(C)CCN(C(=O)/C=C/c1cccs1)c1nc2c(F)cc(F)cc2s1,29,2,46*,-11,1,3,94*,117*,104*,91*,105*
